IDE inh – human IDE inhibitors in live cells, primary screen, fluorescence polarization, HEK cells, FAbetaB substrate; Insulin-degrading enzyme (Homo sapiens), P14735; inhibition, % at 5.59 µM; FAbetaB cleavage; actives 0.41% (n = 320,000); AID 434962, 2010;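 active = percent inhibition above the average of all tested compounds plus 3 SD, set per screening campaign, cut at about 16% in these data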;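 also: IDE supplied by intact live HEK cells; FP after avidin binding of uncleaved biotin substrate so inhibition keeps polarization high; 0% = DMSO wells and 100% = 60 µM reference IDE inhibitor Ii1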
Target sequence (P14735 whole entry, looked up): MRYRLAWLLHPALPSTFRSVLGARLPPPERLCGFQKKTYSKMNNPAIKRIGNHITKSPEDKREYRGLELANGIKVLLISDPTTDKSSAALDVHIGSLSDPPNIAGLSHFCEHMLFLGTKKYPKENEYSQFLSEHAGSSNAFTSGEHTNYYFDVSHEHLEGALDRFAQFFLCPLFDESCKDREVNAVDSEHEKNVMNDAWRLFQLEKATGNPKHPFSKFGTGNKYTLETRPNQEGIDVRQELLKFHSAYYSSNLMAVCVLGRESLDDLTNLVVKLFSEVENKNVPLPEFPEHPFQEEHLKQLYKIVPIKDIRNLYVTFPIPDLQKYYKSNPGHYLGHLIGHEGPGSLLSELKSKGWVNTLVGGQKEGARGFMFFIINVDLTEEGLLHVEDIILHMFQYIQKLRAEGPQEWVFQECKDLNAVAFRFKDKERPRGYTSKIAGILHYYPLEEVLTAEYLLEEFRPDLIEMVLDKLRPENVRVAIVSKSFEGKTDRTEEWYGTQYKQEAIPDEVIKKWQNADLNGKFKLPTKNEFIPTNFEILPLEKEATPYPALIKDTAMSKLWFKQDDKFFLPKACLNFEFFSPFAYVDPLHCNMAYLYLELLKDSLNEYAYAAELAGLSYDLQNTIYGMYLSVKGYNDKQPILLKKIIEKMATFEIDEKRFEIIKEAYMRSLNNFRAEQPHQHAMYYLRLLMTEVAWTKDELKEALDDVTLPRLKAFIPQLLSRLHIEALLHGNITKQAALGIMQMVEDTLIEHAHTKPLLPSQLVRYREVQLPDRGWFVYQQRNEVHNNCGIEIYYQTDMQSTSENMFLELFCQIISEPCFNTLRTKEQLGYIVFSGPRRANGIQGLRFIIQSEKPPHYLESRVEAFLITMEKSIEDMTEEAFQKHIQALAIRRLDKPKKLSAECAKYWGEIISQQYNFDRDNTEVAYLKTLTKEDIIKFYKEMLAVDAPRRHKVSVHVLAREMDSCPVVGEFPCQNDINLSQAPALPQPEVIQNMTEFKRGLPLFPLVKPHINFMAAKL
Rpn11 inh – Rpn11 (PSMD14) deubiquitinase inhibitors, primary screen, biochemical, fluorescence polarization, uHTS | 26S proteasome non-ATPase regulatory subunit 14 (Homo sapiens), O00487 | human 26S proteasome, Ub4-pepOG fluorescence polarization; 20S core pre-blocked with epoxomicin | inhibition, % at 20 µM | actives 0.59% (n = 360,000) | AID 588493, 2011;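 active = inhibition at 20 µM, scaled to each plate's controls, above about 33%, limit read from the data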
HNF4A DNA FP – change in binding of human HNF4A to DNA, primary screen, biochemical, fluorescence polarization, FITC-DNA | AID 1224865, 2016 | actives 0.3% (n = 360,000) | activity change, % at 10 µM | 1 h; in the data active = activity change above about 30%, passing the limit was not always enough
IDE act – human IDE activators in live cells, primary screen, fluorescence polarization, HEK cells, FAbeta-B substrate; actives 0.073% (n = 340,000); FAbeta-B cleavage; 0% vehicle, 100% cell-free pure enzyme wells; activation, % at 5.96 µM; Insulin-degrading enzyme (Homo sapiens), P14735;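 active = activation above the mean of all tested compounds plus 3 SD, set per screening campaign, cut at about 17% in these data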
TPT1 inhibitor – Candida albicans TPT1 enzyme inhibitors, primary screen, biochemical, fluorescence polarization. AID 1962, 2009. inhibition, % at 5 µM. tRNA 2'-phosphotransferase TPT1 (Candida albicans SC5314). actives 0.81% (n = 300,000). recombinant caTPT1, FP RNA substrate dephosphorylation;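 active = inhibition above the mean of all tested compounds plus 3 SD, set per screening campaign, cut at about 24% in these data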;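 also: plate controls were DMSO alone for no effect and ferristatin control at 100 nM for full effect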
CSN deneddyl inh – inhibitors of CSN-mediated cullin deneddylation, primary screen, biochemical, fluorescence polarization, uHTS. COP9 signalosome complex subunit 5 (Homo sapiens), Q92905. Purified CSN, SCF-Nedd8-OG deneddylation. inhibition, % at 12.5 µM. actives 0.38% (n = 360,000);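 active = pattern-corrected inhibition above about 35%, with an unprinted fluorescence ratio check between 0.5 and 1.5, limit read from the data, passing the limit was not always enough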;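 also: 0% = enzyme with substrate and 100% = substrate without enzyme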
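Detection – fluorescence polarization · System – HEK293T-derived human Csn5 enzyme · Controls – substrate-only high control, full reaction low control · Timing – 90 min, room temperature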
TPT1 inh confirm – Candida albicans TPT1 inhibitors, confirmation, biochemical, fluorescence polarization, triplicate. shares compounds with TPT1 inhibitor. recombinant caTPT1, RNase T1 coupled. inhibition, % at 5 µM. actives 74% (n = 2,400);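 active = inhibition above the primary screen limit, the mean inhibition of all tested compounds plus 3 SD, cut at about 25% in these data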
RNase T1 counter – RNase T1 inhibitors, counter-screen for TPT1 inhibitor project, biochemical, fluorescence polarization | RNase T1 cleavage, 1536-well | inhibition, % at 5 µM | shares compounds with TPT1 inhibitor | actives 83% (n = 2,400) | AID 2153, 2009;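 active = inhibition above the solvent-only control well mean plus 3 SD, limit set per screening run, cut at about 23% in these data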;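 also: plate controls were DMSO wells with enzyme for no effect and wells without RNase T1 for full effect; inhibitors block cleavage so intact labeled substrate keeps polarization high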
Rpn11 confirm – Rpn11 (PSMD14) deubiquitinase inhibitors, confirmation, biochemical, fluorescence polarization, single concentration; shares compounds with Rpn11 inh; purified human 26S proteasome, Ub4-pepOG fluorescence polarization; proteasome pretreated with epoxomicin; inhibition, % at 20 µM; actives 29% (n = 1,900); AID 602318, 2012
MMP-2 counter-1 – MMP-2 enzyme inhibition, confirmation, counter-screen for RPN11 inhibitor project, biochemical, fluorescence, single concentration. actives 4% (n = 1,900). shares compounds with Rpn11 inh. recombinant MMP-2, FRET peptide cleavage fluorescence. inhibition, % at 20 µM;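 also: human MMP-2 activated beforehand with APMA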
Thrombin FP – bovine thrombin protease inhibition, confirmation, counter-screen for Rpn11 inhibitor project, biochemical, fluorescence polarization, single concentration | shares compounds with Rpn11 inh | bovine thrombin cleavage of Ub4-pepOG | inhibition, % at 20 µM | actives 13% (n = 1,900) | AID 602333, 2012;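 active = mean inhibition at least 40% at 20 µM, or signal 3 deviations below plate average, so some actives read negative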;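 also: plate controls were thrombin with DMSO for no effect and buffer wells lacking thrombin for full effect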
CSN5 deneddyl – Csn5 deneddylation inhibitors, confirmation, biochemical, fluorescence polarization, single concentration, SCF-Nedd8OG substrate. shares compounds with CSN deneddyl inh. Csn5 deneddylation of SCF-Nedd8OG, 90 min. AID 720654, 2013. inhibition, % at 16.6 µM. actives 62% (n = 540); in the data active = inhibition above about 50%;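 also: 0% = DMSO with enzyme and 100% = no enzyme wells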
MMP-2 counter-2 – MMP-2 protease inhibition counter-screen, confirmation, counter-screen for CSN deneddylation inhibitor project, biochemical, fluorescence, single concentration; inhibition, % at 16.6 µM; AID 720655, 2013; recombinant MMP-2, FRET substrate fluorescence, 60 min; shares compounds with CSN deneddyl inh; actives 33% (n = 540);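 active = corrected plate-normalized z-score of 5 or more, or -5 or less, or inhibition of 15% or more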;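 also: plate controls were DMSO wells with enzyme for no effect and buffer wells lacking MMP-2 for full effect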
Thrombin cntr – counter-screen for CSN deneddylation inhibitors: bovine thrombin inhibition; inhibition, % at 16.6 µM; actives 49% (n = 540); bovine thrombin cleavage of Ub4-pepOG, fluorescence polarization; shares compounds with CSN deneddyl inh;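 active = inhibition at or above a set limit, with a fluorescence interference ratio between 0.5 and a set maximum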
Starred values were filed as active, the others as inactive. In the library only some 1.7% were active in any assay of this set; here they are far more common. Rule as the data show it, unless noted: active = inhibition above about 40%; inactive = the rest.

For CCOc1ccc(NC(=S)Nc2ccccc2C2(C)CC2)cc1 the results were IDE inh -3, Rpn11 inh 0, HNF4A DNA FP -2, IDE act 0, TPT1 inhibitor 0 and CSN deneddyl inh -3.
`CCCCCCC(=O)Nc1ccc(C(=O)N/N=C/c2cccnc2)cc1` gave IDE inh 3, Rpn11 inh 1, HNF4A DNA FP 5, IDE act -5, TPT1 inhibitor -1 and CSN deneddyl inh -2.
`O=[N+]([O-])c1ccc(N/N=C/C=C/c2ccco2)cc1` gave IDE inh 6, HNF4A DNA FP 89*, IDE act -15, TPT1 inhibitor 119*, CSN deneddyl inh 56*, TPT1 inh confirm 123*, RNase T1 counter 122*, CSN5 deneddyl 52*, MMP-2 counter-2 -3 and Thrombin cntr 44*.
For CCOC(=O)C1=CC[C@]2(C)c3c(c4ccccc4n3C)C(=O)C1N2C the results were IDE inh 6, Rpn11 inh 4, HNF4A DNA FP 9, IDE act -2 and CSN deneddyl inh 1.
For CC[n+]1c(/C=C/N(C)c2ccccc2)oc2ccc(F)cc21 the results were IDE inh 6, HNF4A DNA FP 60*, IDE act 3, TPT1 inhibitor 55*, CSN deneddyl inh 37*, TPT1 inh confirm 72*, RNase T1 counter 81*, CSN5 deneddyl 122*, MMP-2 counter-2 -4 and Thrombin cntr 47*.
